What was measured:
Assay type in all cases: functional
Enterococcus faecium [1] = test: Antimicrobial activity against vancomycin-susceptible Enterococcus faecium by broth microdilution method
Procedure, shortened: (§1)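 Clinical isolates were tested by CLSI broth microdilution in unsupplemented cation-adjusted Mueller-Hinton broth. The read-out was the MIC, reported as MIC90 (μg/ml) per species or phenotypic group. Ceftriaxone, levofloxacin and imipenem were run in parallel as comparators.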

Staphylococcus aureus [2] = test: Antimicrobial activity against methicillin-resistant Staphylococcus aureus by broth microdilution method
Procedure, shortened: (§2)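 Isolates of the stated resistance phenotype were tested by CLSI broth microdilution in unsupplemented cation-adjusted Mueller-Hinton broth. Ceftaroline was compared with ceftriaxone, levofloxacin and imipenem. Activity was expressed as MICs (MIC90 in μg/ml).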

Salmonella sp. = test: Antimicrobial activity against Salmonella spp. by broth microdilution method; procedure, shortened: as §1
Providencia rettgeri = test: Antimicrobial activity against Proteus rettgeri by broth microdilution method; procedure, shortened: as §1
Streptococcus agalactiae = test: Antimicrobial activity against Streptococcus agalactiae by broth microdilution method
Procedure, shortened: (§3)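 Streptococcal isolates were tested by CLSI broth microdilution in cation-adjusted Mueller-Hinton broth supplemented with 3% lysed horse blood. The read-out was the MIC, with MIC90 (μg/ml) reported per group. Ceftriaxone, levofloxacin and imipenem served as comparators.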

Haemophilus influenzae [3] = test: Antimicrobial activity against beta-lactamase-negative ampicillin resistant Haemophilus influenzae by broth microdilution method
Procedure, shortened: (§4)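 CLSI broth microdilution in Haemophilus test medium (cation-adjusted Mueller-Hinton base) against clinical H. influenzae isolates of the stated phenotype. Ceftaroline was compared with ceftriaxone, levofloxacin and imipenem. Activity was expressed as MICs (MIC90 in μg/ml).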

Moraxella catarrhalis = test: Antimicrobial activity against Moraxella catarrhalis by broth microdilution method; procedure, shortened: as §1
Pseudomonas aeruginosa [4] = test: Antimicrobial activity against multidrug resistant Pseudomonas aeruginosa by broth microdilution method; procedure, shortened: as §2
Proteus mirabilis = test: Antimicrobial activity against Proteus mirabilis by broth microdilution method; procedure, shortened: as §1
Klebsiella aerogenes = test: Antimicrobial activity against ESBL-negative Enterobacter aerogenes by broth microdilution method; procedure, shortened: as §1
Streptococcus pneumoniae [5] = test: Antimicrobial activity against penicillin-intermediate Streptococcus pneumoniae by broth microdilution method
Procedure, shortened: (§5)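 CLSI broth microdilution in cation-adjusted Mueller-Hinton broth with 3% lysed horse blood, against streptococcal clinical isolates of the stated phenotype. Ceftaroline was compared with ceftriaxone, levofloxacin and imipenem. Activity was expressed as MICs (MIC90 in μg/ml).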

Haemophilus influenzae [6] = test: Antimicrobial activity against beta-lactamase-positive Haemophilus influenzae by broth microdilution method
Procedure, shortened: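 H. influenzae isolates were tested by CLSI broth microdilution using Haemophilus test medium. The MIC was read and MIC90 (μg/ml) reported for the group. Ceftriaxone, levofloxacin and imipenem served as comparators.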

Escherichia coli [7] = test: Antimicrobial activity against ESBL-positive Escherichia coli by broth microdilution method; procedure, shortened: as §1
Staphylococcus aureus [8] = test: Antimicrobial activity against methicillin-susceptible Staphylococcus aureus by broth microdilution method; procedure, shortened: as §1
Pseudomonas aeruginosa [9] = test: Antimicrobial activity against Pseudomonas aeruginosa by broth microdilution method; procedure, shortened: as §1
[10] = system: Stenotrophomonas maltophilia; test: Antimicrobial activity against Stenotrophomonas maltophilia by broth microdilution method; procedure, shortened: as §1
Enterococcus faecium [11] = test: Antimicrobial activity against Enterococcus faecium by broth microdilution method; procedure, shortened: as §1
Streptococcus pyogenes [12] = test: Antimicrobial activity against macrolide-resistant Streptococcus pyogenes by broth microdilution method; procedure, shortened: as §5
Burkholderia cepacia = test: Antimicrobial activity against Burkholderia cepacia by broth microdilution method; procedure, shortened: as §1
Staphylococcus [13] = test: Antimicrobial activity against methicillin-susceptible coagulase-negative Staphylococcus by broth microdilution method; procedure, shortened: as §1
Providencia stuartii = test: Antimicrobial activity against Proteus stuartii by broth microdilution method; procedure, shortened: as §1
Proteus vulgaris = test: Antimicrobial activity against Proteus vulgaris by broth microdilution method; procedure, shortened: as §1
Serratia marcescens = test: Antimicrobial activity against Serratia marcescens by broth microdilution method; procedure, shortened: as §1
Klebsiella pneumoniae [14] = test: Antimicrobial activity against ESBL-positive Klebsiella pneumoniae by broth microdilution method; procedure, shortened: as §1
Klebsiella pneumoniae [15] = test: Antimicrobial activity against ESBL-negative Klebsiella pneumoniae by broth microdilution method; procedure, shortened: as §1
Streptococcus viridans = test: Antimicrobial activity against Streptococcus viridans group clinical isolate by broth microdilution method; procedure, shortened: as §3
Haemophilus influenzae [16] = test: Antimicrobial activity against beta-lactamase-negative Haemophilus influenzae by broth microdilution method; procedure, shortened: as §4
Escherichia coli [17] = test: Antimicrobial activity against ESBL-negative Escherichia coli by broth microdilution method; procedure, shortened: as §1
Enterobacter cloacae = test: Antimicrobial activity against ESBL-negative Enterobacter cloacae by broth microdilution method; procedure, shortened: as §1
Streptococcus pyogenes [18] = test: Antimicrobial activity against macrolide-susceptible Streptococcus pyogenes by broth microdilution method; procedure, shortened: as §5
Staphylococcus [19] = test: Antimicrobial activity against methicillin-resistant coagulase-negative Staphylococcus by broth microdilution method; procedure, shortened: as §2
Enterococcus faecalis [20] = test: Antimicrobial activity against vancomycin-susceptible Enterococcus faecalis by broth microdilution method; procedure, shortened: as §1
Staphylococcus aureus [21] = test: Antimicrobial activity against vancomycin-intermediate Staphylococcus aureus by broth microdilution method; procedure, shortened: as §1
Streptococcus pneumoniae [22] = test: Antimicrobial activity against penicillin-resistant Streptococcus pneumoniae by broth microdilution method; procedure, shortened: as §5
Streptococcus pneumoniae [23] = test: Antimicrobial activity against levofloxacin-resistant Streptococcus pneumoniae by broth microdilution method; procedure, shortened: as §5
Corynebacterium jeikeium = test: Antimicrobial activity against Corynebacterium jeikeium by broth microdilution method; procedure, shortened: as §1
Shigella sp. = test: Antimicrobial activity against Shigella spp. by broth microdilution method; procedure, shortened: as §1
Staphylococcus aureus [24] = test: Antimicrobial activity against vancomycin-resistant Staphylococcus aureus by broth microdilution method; procedure, shortened: as §2
Morganella morganii = test: Antimicrobial activity against Morganella morganii by broth microdilution method; procedure, shortened: as §1
Listeria monocytogenes = test: Antimicrobial activity against Listeria monocytogenes by broth microdilution method; procedure, shortened: as §1
Streptococcus pneumoniae [25] = test: Antimicrobial activity against penicillin-susceptible Streptococcus pneumoniae by broth microdilution method; procedure, shortened: as §3
Enterococcus faecalis [26] = test: Antimicrobial activity against Enterococcus faecalis by broth microdilution method; procedure, shortened: as §1

## C[C@H]1COc2c(N3CCN(C)CC3)c(F)cc3c(=O)c(C(=O)O)cn1c23.C[C@H]1COc2c(N3CCN(C)CC3)c(F)cc3c(=O)c(C(=O)O)cn1c23.O [LEVOFLOXACIN]
Enterococcus faecium [1]
  MIC50: 2 µg/mL
  MIC90: > 32 µg/mL
Staphylococcus aureus [2]
  MIC50: 8 µg/mL
  MIC90: > 32 µg/mL
Salmonella sp.
  MIC: 0.03 µg/mL
  MIC50: 0.03 µg/mL
  MIC90: 0.06 µg/mL
Providencia rettgeri
  MIC50: 0.12 µg/mL
  MIC90: > 32 µg/mL
Streptococcus agalactiae
  MIC50: 1 µg/mL
  MIC90: 1 µg/mL
Haemophilus influenzae [3]
  MIC50: 0.03 µg/mL
  MIC90: 0.06 µg/mL
Moraxella catarrhalis
  MIC50: 0.03 µg/mL
  MIC90: 0.03 µg/mL
Pseudomonas aeruginosa [4]
  MIC50: 32 µg/mL
Proteus mirabilis
  MIC: 0.03 µg/mL
  MIC50: 0.03 µg/mL
  MIC90: 0.25 µg/mL
Klebsiella aerogenes
  MIC50: 0.06 µg/mL
  MIC90: 0.5 µg/mL
Streptococcus pneumoniae [5]
  MIC50: 1 µg/mL
  MIC90: 1 µg/mL
Haemophilus influenzae [6]
  MIC50: 0.03 µg/mL
  MIC90: 0.03 µg/mL
Escherichia coli [7]
  MIC50: 0.25 µg/mL
  MIC90: 32 µg/mL
Staphylococcus aureus [8]
  MIC50: 0.25 µg/mL
  MIC90: 8 µg/mL
Pseudomonas aeruginosa [9]
  MIC50: 2 µg/mL
  MIC90: > 32 µg/mL
[10]
  MIC50: 1 µg/mL
  MIC90: 16 µg/mL
Enterococcus faecium [11]
  MIC50: > 32 µg/mL
  MIC90: > 32 µg/mL
Streptococcus pyogenes [12]
  MIC: 0.5 µg/mL
  MIC50: 0.5 µg/mL
  MIC90: 0.5 µg/mL
Burkholderia cepacia
  MIC50: 1 µg/mL
  MIC90: 32 µg/mL
Staphylococcus [13]
  MIC50: 0.25 µg/mL
  MIC90: 16 µg/mL
Providencia stuartii
  MIC50: 0.12 µg/mL
  MIC90: > 32 µg/mL
Proteus vulgaris
  MIC50: 0.03 µg/mL
  MIC90: 0.06 µg/mL
Serratia marcescens
  MIC50: 0.12 µg/mL
  MIC90: 0.25 µg/mL
Klebsiella pneumoniae [14]
  MIC50: 0.5 µg/mL
  MIC90: 8 µg/mL
Klebsiella pneumoniae [15]
  MIC50: 0.06 µg/mL
  MIC90: 0.5 µg/mL
Streptococcus viridans
  MIC50: 1 µg/mL
  MIC90: 2 µg/mL
Haemophilus influenzae [16]
  MIC50: 0.03 µg/mL
  MIC90: 0.03 µg/mL
Escherichia coli [17]
  MIC50: 0.03 µg/mL
  MIC90: 0.25 µg/mL
Enterobacter cloacae
  MIC50: 0.03 µg/mL
  MIC90: 0.06 µg/mL
Streptococcus pyogenes [18]
  MIC50: 0.5 µg/mL
  MIC90: 2 µg/mL
Staphylococcus [19]
  MIC50: 8 µg/mL
  MIC90: > 32 µg/mL
Enterococcus faecalis [20]
  MIC: 1 µg/mL
  MIC50: 1 µg/mL
  MIC90: > 32 µg/mL
Staphylococcus aureus [21]
  MIC50: 16 µg/mL
  MIC90: 32 µg/mL
Streptococcus pneumoniae [22]
  MIC50: 1 µg/mL
  MIC90: 1 µg/mL
Streptococcus pneumoniae [23]
  MIC50: 16 µg/mL
  MIC90: > 32 µg/mL
Corynebacterium jeikeium
  MIC50: > 32 µg/mL
  MIC90: > 32 µg/mL
Shigella sp.
  MIC50: 0.03 µg/mL
  MIC90: 0.06 µg/mL
Staphylococcus aureus [24]
  MIC: 16 µg/mL
Morganella morganii
  MIC50: 0.06 µg/mL
  MIC90: 8 µg/mL
Listeria monocytogenes
  MIC: 1 µg/mL
  MIC50: 1 µg/mL
  MIC90: 1 µg/mL
Streptococcus pneumoniae [25]
  MIC50: 1 µg/mL
  MIC90: 2 µg/mL
Enterococcus faecalis [26]
  MIC50: 1 µg/mL
  MIC90: 32 µg/mL

— ChEMBL document CHEMBL1629657, “In vitro antimicrobial activity of a new cephalosporin, ceftaroline, and determination of quality control ranges for MIC testing” (2009)
